Experimental findings from ChEMBL document CHEMBL4725355, “Design, Synthesis, and Preclinical Evaluation of 3-Methyl-6-(5-thiophenyl)-1,3-dihydro-imidazo[4,5-b]pyridin-2-ones as Selective GluN2B Negative Allosteric Modulators for the Treatment of Mood Disorders” (J Med Chem, 2020) are described below.

As a reminder, the IC50 is the concentration at which inhibition is half-maximal. Low readings indicate greater potency, high ones weaker potency. For orientation: clearance means the volume of plasma or blood freed of the substance per unit of time. Read a high clearance as efficient removal. What is called Cmax is the highest concentration seen after dosing. The AUC(0-t) is the area under the concentration-time curve up to a stated or last time point. The low end stands for less exposure, the high end for more exposure. A word on the AUC: it is the area under the concentration-time curve, a measure of exposure. A low value points to low exposure.

Series [1] concerns the target T1, Cytochrome P450 3A4 (Homo sapiens, UniProt P08684). Kind of series: Inhibition of CYP3A4 in human liver microsomes using nifedipine as substrate measured after 15 mins by LC-MS/MS analysis. Type of series: ADME. In a few lines:
(§1)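 Human liver microsomes incubated with isoform-specific probe substrates and the test compound at concentrations up to 20 µM. IC50 derived from inhibition of metabolite formation; mean of two independent experiments, with known specific inhibitors as positive controls.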
On the technique in general: Liver microsomes are vesicles of endoplasmic reticulum, rich in cytochrome P450 enzymes.

A short description of series [2]: Toxicity in Sprague-Dawley rat up to 500 mg/kg/day, po administered as nanosuspension measured for 14 days. Type of series: organism-based. Conditions: in vivo, 336 h, time 14 day. Put shortly:
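Repeated daily oral dosing of a nanosuspension to rats for 14 days, with 500 mg/kg/day as the high dose. Clinical observations were recorded, and animals were moved to individual caging on Day 6.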

Series [3] is described as follows: Intrinsic clearance in dog liver microsomes at 1 uM after 5 to 60 mins in presence of NADPH by LC-MS/MS analysis. Conditions: time 5-60 min, read-out: CLH. Type of series: ADME, Canis lupus familiaris, Microsome.
The target in series [4] is T2, Nuclear receptor subfamily 1 group I member 2 (Homo sapiens, UniProt O75469).
T2 sequence (O75469 whole entry): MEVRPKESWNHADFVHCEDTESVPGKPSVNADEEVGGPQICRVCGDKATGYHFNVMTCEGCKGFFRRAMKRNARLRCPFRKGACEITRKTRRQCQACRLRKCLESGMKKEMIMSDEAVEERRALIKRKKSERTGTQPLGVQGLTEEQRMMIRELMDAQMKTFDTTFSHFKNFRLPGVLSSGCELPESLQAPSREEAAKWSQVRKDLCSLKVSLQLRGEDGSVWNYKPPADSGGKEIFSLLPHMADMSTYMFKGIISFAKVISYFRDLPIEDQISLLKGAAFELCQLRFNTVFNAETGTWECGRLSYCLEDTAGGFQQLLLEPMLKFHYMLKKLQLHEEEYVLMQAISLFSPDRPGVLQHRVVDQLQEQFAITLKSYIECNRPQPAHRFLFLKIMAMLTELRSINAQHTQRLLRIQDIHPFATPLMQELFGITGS
Description: Activation of human PXR expressed in human DPX2 cells assessed as induction of CYP3A by luciferase reporter gene assay relative to control. Type of series: ADME, cell-based. In a few lines: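 Luciferase reporter lines were used. DPX2 is HepG2 carrying human PXR plus a CYP3A4 promoter-luciferase construct. 1A2-DRE carries human AhR plus a CYP1A2 promoter with 3 DRE copies. Luminescence was read with ONE-Glo. Activation was expressed relative to rifampicin (PXR) or omeprazole (AhR).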

Series [5] can be described thus: Ratio of Cmax in Sprague-Dawley rat at 500 mg/kg, po administered via gavage after 24 hrs using HPMC formulation by LC-MS/MS analysis to EC70 for ex vivo receptor occupancy at GluN2B in po dosed Sprague-Dawley rat assessed as 3-[3H] 1-(azetidin-1-yl)-2-[6-(4-fluoro-3-methyl-phenyl)pyrrolo[3,2-b]pyridin-1-yl]-ethanone labelling. Type of series: ADME, organism-based.

Series [6] in a line: Drug level in Sprague-Dawley rat brain cerebellum at 0.03 mg/kg, iv after 5 min by LC-MS/MS analysis. The series is classed as ADME, organism-based. Conditions: read-out: Drug uptake. In a few lines:
(§2)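 Single i.v. dose of 0.03 mg/kg in 50% (w/v) PEG/water, pH 7.4; rats n=3 per group, killed at 5, 10, 30, 60 and 120 min. Cerebellum, cortex, striatum and hippocampus dissected, weighed and homogenized; drug quantified by LC-MS/MS and normalized to tissue weight. P<0.05 taken as significant versus cerebellum.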

Series [7] in a line: Metabolic stability in human liver microsomes assessed as extraction ratio at 1 uM after 5 to 60 mins in presence of NADPH by LC-MS/MS analysis. Conditions: time 5-60 min, read-out: ERH. Type of series: ADME, Microsome. Put shortly:
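Human and rat liver microsomes, run in duplicate; stability reported as microsomal extraction ratio.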

The subject of a further series is Rattus norvegicus. Description: Ex vivo receptor occupancy at GluN2B in po dosed Sprague-Dawley rat assessed as total plasma concentration causing 70% 3-[3H] 1-(azetidin-1-yl)-2-[6-(4-fluoro-3-methyl-phenyl)pyrrolo[3,2-b]pyridin-1-yl]-ethanone labelling measured after 60 mins by autoradiography. The series is classed as functional, organism-based. In a few lines: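 Oral dosing in rat at 8 dose levels, vehicle 20% HP-β-CD, 3 animals per group. Hippocampal GluN2B occupancy was measured ex vivo by autoradiography at 60 min post dose with the [3H] pyrrolopyridine tracer on brain slices. Labelling was expressed as percent of naïve control rats. EC70 was taken as the total (bound + unbound) plasma concentration giving 70% occupancy, with a 95% confidence interval.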

In series [8] the target is T1, Cytochrome P450 3A4. Description: Time-dependent inhibition of CYP3A4 in human liver microsomes at 10 uM using nifedipine as substrate by LC-MS/MS analysis. Type of series: ADME. In a few lines:
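CYP3A4 time-dependent inhibition in human liver microsomes. The compound (0.4 to 10 μM) was tested with and without 30 min preincubation. IC50 was taken from percent activity remaining versus vehicle, averaged over two independent experiments. A >2-fold IC50 shift after preincubation was the threshold for time-dependent inhibition.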

The nature of series [9]: Drug level in Sprague-Dawley rat brain cortex at 0.03 mg/kg, iv after 5 to 120 mins by LC-MS/MS analysis. Type of series: ADME, organism-based. To be noted: in vivo, time 5-120 min. In a few lines:
as §2

The target of a further series is Cytochrome P450 2D6 (Homo sapiens, UniProt P10635). Description: Inhibition of CYP2D6 in human liver microsomes using dextromethorphan as substrate measured after 15 mins by LC-MS/MS analysis. The series is classed as ADME. Put shortly:
as §1

Series [10] can be described thus: Clearance in Sprague-Dawley rat at 0.5 mg/kg, iv using 1:1 PEG-400/water formulation by LC-MS/MS analysis. Type of series: ADME, organism-based. Conditions: in vivo. Put shortly:
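Rat IV/PO PK at 0.5 mg/kg IV and 2.5 mg/kg PO, dosed in 1:1 PEG400/water, n=3.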

The nature of series [11]: Volume of distribution at steady state in mouse at 0.5 mg/kg, iv by LC-MS/MS analysis. Type of series: ADME, organism-based. To be noted: in vivo, read-out: Vdss.
Series [12] is described as follows: Cmax in Sprague-Dawley rat at 500 mg/kg, po administered via gavage after 24 hrs using nanosuspension formulation by LC-MS/MS analysis. To be noted: in vivo. Also noted: route oral, time 24 hrs, dose 500 mg/kg. The series is classed as ADME, organism-based. In a few lines: (§3)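 Single oral gavage dose to male Sprague Dawley rats, 3 per dose level. Vehicles were a standard suspension in 5% HPMC (125, 250, 500 or 1000 mg/kg) or a nanosuspension (API:polymer 4:1), with stock diluted in vehicle on the day of dosing (100, 250 or 500 mg/kg). Blood was sampled at time points from 0.5 to 24 h.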

Series [13] is described as follows: Cmax in Sprague-Dawley rat at 500 mg/kg/day, po administered as nanosuspension measured for 14 days measured post last dose by LC-MS/MS analysis. The series is classed as ADME, organism-based. Also noted: route oral, time 14 day, dose 500 mg/kg/day. To be noted: in vivo. Put shortly: (§4)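 Repeated daily oral dosing of the nanosuspension to rats for 14 days, up to 500 mg/kg/day.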

The nature of series [14]: AUC (0 to 24 hrs) in Sprague-Dawley rat at 125 mg/kg, po administered via gavage after 24 hrs using HPMC formulation by LC-MS/MS analysis. The series is classed as ADME, organism-based. Also noted: route oral, dose 125 mg/kg, time <=24. Conditions: in vivo. In a few lines: as §3
Series [15] is described as follows: AUC (0 to 24 hrs) in Sprague-Dawley rat at 500 mg/kg/day, po administered as nanosuspension measured for 14 days measured post last dose by LC-MS/MS analysis. The series is classed as ADME, organism-based. Also noted: route oral, dose 500 mg/kg/day, time 14 day. To be noted: in vivo. In a few lines:
as §4

Where only a bound is given, the exact number is not on record here.

T1 sequence (P08684 whole entry, canonical isoform): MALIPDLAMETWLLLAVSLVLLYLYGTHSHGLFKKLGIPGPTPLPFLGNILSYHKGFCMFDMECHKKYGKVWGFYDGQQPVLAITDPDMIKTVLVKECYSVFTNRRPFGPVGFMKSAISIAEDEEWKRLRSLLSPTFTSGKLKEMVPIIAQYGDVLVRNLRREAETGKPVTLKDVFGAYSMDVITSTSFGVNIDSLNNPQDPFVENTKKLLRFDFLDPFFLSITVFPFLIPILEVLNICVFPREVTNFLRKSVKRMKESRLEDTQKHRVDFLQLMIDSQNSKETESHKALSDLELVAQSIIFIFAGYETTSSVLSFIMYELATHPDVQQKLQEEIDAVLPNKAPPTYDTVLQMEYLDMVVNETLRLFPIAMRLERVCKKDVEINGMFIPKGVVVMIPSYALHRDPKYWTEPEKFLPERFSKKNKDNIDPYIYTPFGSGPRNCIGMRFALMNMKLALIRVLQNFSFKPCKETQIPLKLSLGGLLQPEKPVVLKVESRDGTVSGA
Chain of Cytochrome P450 2D6 (P10635 whole entry): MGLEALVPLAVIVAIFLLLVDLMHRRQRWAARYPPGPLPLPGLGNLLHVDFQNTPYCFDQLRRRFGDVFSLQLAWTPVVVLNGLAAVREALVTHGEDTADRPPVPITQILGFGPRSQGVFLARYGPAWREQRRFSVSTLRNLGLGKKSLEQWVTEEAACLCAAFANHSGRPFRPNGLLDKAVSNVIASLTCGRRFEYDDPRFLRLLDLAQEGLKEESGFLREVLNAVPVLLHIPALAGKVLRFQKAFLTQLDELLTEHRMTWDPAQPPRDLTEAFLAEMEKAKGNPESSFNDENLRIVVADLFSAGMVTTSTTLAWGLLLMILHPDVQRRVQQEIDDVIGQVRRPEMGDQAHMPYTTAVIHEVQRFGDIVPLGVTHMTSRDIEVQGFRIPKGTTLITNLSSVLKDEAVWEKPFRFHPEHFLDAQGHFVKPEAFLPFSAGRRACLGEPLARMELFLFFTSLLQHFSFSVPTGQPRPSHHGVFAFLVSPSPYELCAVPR

With `Cn1c(=O)n(CC(=O)N2CCC2)c2cc(-c3ccc(C(F)(F)F)s3)cnc21`, the IC50 was greater than 50 µM on Cytochrome P450 3A4 [1] and 15 µM against Cytochrome P450 2D6. For the same molecule, the Activity result in [2] was “Non-Toxic”; in series [4], less than 20%. The microsomal CLint at 1 µM in series [3] amounted to 14.7 µL/min/mg. Further, the Ratio in [5] was 9. Besides, the concentration at 5 min in series [6] worked out at 19.3 ng/mL. Also, the hepatic extraction ratio at 1 µM in [7] is less than 0.3. In the series with Rattus norvegicus, the Cp is 716 ng/mL. At Cytochrome P450 3A4 [8], the TDI result is given as “Not Active”. In addition, the Drug uptake entry in series [9] was “Active”. Moreover, the clearance in series [10] was 30 mL/min/kg. In addition, the Vd in series [11] amounted to 3.2 L/kg. Moreover, the Cmax is 18300 ng/mL in series [12] and 21700 ng/mL in series [13]. Besides, the AUC(0-t) in [14] came to 22.8 µg·h/mL. Also, in series [15], the exposure (AUC) at 336 h came out at 222 µg·h/mL.
